pIC50: −log10 of the molar value. A value given as a limit tells only on which side of the number the result lay.

The test system of one assay is TF-1. In words: Cytotoxicity against human erythroleukemia TF1 cells. In kind it is functional, cell-based. The method in brief:
(§1)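 Dose-response proliferation assay over 0.16 to 20 µM (final) in tissue-culture plates. Cells were incubated 72 h at 37 °C in 5% CO2, and inhibition was read as Alamar Blue conversion by fluorescence at excitation/emission 544/590 nm.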

A further assay deals with BT-20. In words: Cytotoxicity against human breast carcinoma, BT20 cells. In kind it is functional, cell-based. The method in brief: as §1
The next assay deals with MAT-Ly-Lu. In words: Cytotoxicity against rat prostate carcinoma, MatLyLu cells. In kind it is functional, cell-based. In outline:
as §1

Another assay concerns KHOS/NP. In words: Cytotoxicity against human osteosarcoma, KHOS-NP cells. The class given is functional, cell-based. In outline:
as §1

In the next assay the test system is A-431. In words: Cytotoxicity against human epidermoid carcinoma, A431 cells. In kind it is functional, cell-based. In outline:
as §1

The next assay deals with A-375. In words: Cytotoxicity against human melanoma, A375 cells. In kind it is functional, cell-based. The method in brief:
as §1

The subject of a further assay is A549. In words: Cytotoxicity against human lung carcinoma, A549 cells. The class given is functional, cell-based. In outline:
as §1

Another assay concerns HCT-15. In words: Cytotoxicity against human colon carcinoma, HCT15 cells. The class given is functional, cell-based. The method in brief:
as §1

Another assay has as its system HT-1376. In words: Cytotoxicity against human bladder carcinoma, HT1376 cells. The class given is functional, cell-based. The method in brief:
as §1

A further assay has as its system PA-1. In words: Cytotoxicity against human ovarian teratocarcinoma, PA1 cells. The class given is functional, cell-based. The method in brief: as §1
Another assay concerns HepG2. In words: Cytotoxicity against human hepatoma, HEPG2 cells. The class given is functional, cell-based. The method in brief: as §1
In another assay the test system is HEK293. In words: Cytotoxicity against HEK293 cells. In kind it is functional, cell-based. The settings on record: Homo sapiens. In outline: as §1
For another assay, the system named is BUD-8. In words: Cytotoxicity against human fibroblast, BUD8 cells. The class given is functional, cell-based. The method in brief: as §1
The test system of a further assay is Ramos. In words: Cytotoxicity against human Burkitt lymphoma, RAMOS cells. The class given is functional, cell-based. The method in brief: as §1
A further assay deals with Daudi. In words: Cytotoxicity against human Burkitt lymphoma, DAUDI cells. In kind it is functional, cell-based. In outline: as §1
A further assay has as its system MES-SA. In words: Cytotoxicity against human uterine sarcoma, MES-SA cells. The class given is functional, cell-based. In outline: as §1
A further assay deals with MES-SA/Dx5. In words: Cytotoxicity against human uterine sarcoma, MES-SA-Dx5 cells derived from MES-SA. The class given is functional, cell-based. The method in brief:
as §1

The subject of the next assay is CTLL. In words: Cytotoxicity against murine cytotoxic T cells, CTLL2. The class given is functional, cell-based. The settings on record: Mus musculus. In outline:
as §1

For assay [1], the species on record is Rattus norvegicus. In words: Inhibition of blood vessel growth in rat aorta at 100 ug/mL. In kind it is functional. The method in brief: (§2)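 In vitro angiogenesis assay using rat aorta blood vessel fragments, with compounds dissolved in DMSO. The read-out is percent inhibition of blood vessel growth at each fixed test concentration.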
Assay [2] is filed under the species Rattus norvegicus. In words: Inhibition of blood vessel growth in rat aorta at 10 ug/mL. The class given is functional. In outline:
as §2

The species entered for assay [3] is Rattus norvegicus. In words: Inhibition of blood vessel growth in rat aorta at 1 ug/mL. In kind it is functional. In outline:
as §2

For assay [4], the species on record is Rattus norvegicus. In words: Inhibition of blood vessel growth in rat aorta at 0.1 ug/mL. In kind it is functional. In outline: as §2

By pIC50 is commonly meant the IC50 on a negative log10 scale, so that one unit is a factor of ten. High values mean a low IC50, low ones a high IC50. The term inhibition denotes the relative decrease from the control value, in per cent. `COc1ccc(/C=C(/CN2CCCC[C@@H]2C)c2ccc(O)cc2)cc1OC`: the pIC50 in the assay on TF-1, with BT-20, in the assay on MAT-Ly-Lu, in the assay on KHOS/NP, in the assay on A-431 and in the assay with A-375 was below 4.70 each time. Also, the pIC50 with A549, in the assay on HCT-15, with HT-1376, in the assay on PA-1, in the assay on HepG2 and with HEK293 was below 4.70 in each case. Further, the pIC50 in the assay on BUD-8, in the assay on Ramos, with Daudi, in the assay with MES-SA, in the assay with MES-SA/Dx5 and in the assay with CTLL was below 4.70 each time. Moreover, 100 µg/mL produced 100% inhibition in the assay listed under Rattus norvegicus [1]. In the assay listed under Rattus norvegicus [2], this compound showed an inhibition at 10 µg/mL of 42%. In addition, testing at 1 µg/mL in the assay listed under Rattus norvegicus [3] gave an inhibition of 53%. For the same compound, in the assay listed under Rattus norvegicus [4], 0.1 µg/mL produced 31% inhibition.

Take `COc1ccc2c(CN3CCCC[C@H]3C)cc3cc(OC)c(OC)cc3c2c1`: the pIC50 in the assay on TF-1 is 5.12; with BT-20, 4.96; in the assay on MAT-Ly-Lu it was 4.82; with KHOS/NP, 4.85; with A-431, 5.09; in the assay on A-375, 5.00. In addition, the pIC50 in the assay with A549 was 4.92; with HCT-15, 5.08; in the assay on HT-1376 it was 5.02; in the assay with PA-1 it was 5.14; in the assay on HepG2 it was 5.14; with HEK293, 4.77. The pIC50 was below 4.70 in the assay on BUD-8; 4.81 in the assay with Ramos; 4.92 with Daudi; 5.04 in the assay with MES-SA; 5.07 in the assay on MES-SA/Dx5; 5.09 in the assay with CTLL. This compound registered an inhibition at 10 µg/mL in the assay listed under Rattus norvegicus [2] of 100%. In the assay filed under Rattus norvegicus [3], this compound returned an inhibition at 1 µg/mL of 48%. The compound further displayed an inhibition at 0.1 µg/mL in the assay listed under Rattus norvegicus [4] of 29%.

On to `COc1ccc(/C(=C\c2ccc(OC)c(OC)c2)CN2CCCC[C@@H]2C)cc1`, for which the pIC50 in the assay with TF-1, in the assay on BT-20, in the assay on MAT-Ly-Lu, in the assay with KHOS/NP, with A-431 and in the assay with A-375 was below 4.70 each time. Moreover, the pIC50 in the assay with A549, with HCT-15, in the assay on HT-1376, in the assay on PA-1, in the assay on HepG2 and with HEK293 was below 4.70 in each case. Also, the pIC50 in the assay with BUD-8, in the assay on Ramos, in the assay with Daudi, in the assay with MES-SA, in the assay on MES-SA/Dx5 and in the assay on CTLL was below 4.70 throughout. The same compound gave an inhibition at 100 µg/mL in the assay listed under Rattus norvegicus [1] of 100%. The same compound had an inhibition at 10 µg/mL in the assay listed under Rattus norvegicus [2] of 43%. In the assay listed under Rattus norvegicus [3], testing at 1 µg/mL gave an inhibition of 68%. For the same compound, in the assay listed under Rattus norvegicus [4], testing at 0.1 µg/mL gave an inhibition of 22%.

For `COc1cc2cc(CN3CCCC[C@@H]3C)c3ccc(O)cc3c2cc1OC`, the pIC50 in the assay on TF-1 was 5.01; in the assay with BT-20, 4.86; in the assay with MAT-Ly-Lu it was below 4.70; with KHOS/NP, 4.81; in the assay on A-431, 4.86; in the assay with A-375, 4.95. In addition, the pIC50 is 4.78 in the assay on A549; 5.08 with HCT-15; 5.08 in the assay on HT-1376; 5.10 in the assay with PA-1; 5.08 in the assay on HepG2; 4.83 with HEK293. The pIC50 in the assay with BUD-8 is 4.74; in the assay with Ramos it was 4.74; in the assay with Daudi, 4.87; in the assay with MES-SA, 4.85; with MES-SA/Dx5 it was 4.93; in the assay with CTLL it was 5.04. For the same compound, the inhibition at 100 µg/mL in the assay listed under Rattus norvegicus [1] was 100%. Moreover, at 10 µg/mL the inhibition in the assay listed under Rattus norvegicus [2] was 74%. Further, testing at 1 µg/mL in the assay filed under Rattus norvegicus [3] gave an inhibition of 58%. Further, at 0.1 µg/mL the inhibition in the assay filed under Rattus norvegicus [4] was 35%.

For `COc1ccc2c(CN3CCCC[C@@H]3C)cc3cc(OC)c(OC)cc3c2c1`, the pIC50 with TF-1 is 5.14; in the assay with BT-20, 4.99; with MAT-Ly-Lu it was 4.82; in the assay on KHOS/NP it was 4.91; with A-431 it was 5.09; in the assay with A-375, 5.05. Also, the pIC50 is 4.95 in the assay on A549; 5.11 with HCT-15; 5.01 with HT-1376; 5.13 with PA-1; 5.09 in the assay with HepG2; 4.81 in the assay with HEK293. Further, the pIC50 was below 4.70 in the assay with BUD-8; below 4.70 in the assay on Ramos; 5.04 in the assay with Daudi; 5.00 with MES-SA; 4.93 in the assay with MES-SA/Dx5; 5.12 in the assay on CTLL. The compound further displayed an inhibition at 100 µg/mL in the assay listed under Rattus norvegicus [1] of 100%. Besides, the inhibition at 10 µg/mL in the assay filed under Rattus norvegicus [2] stood at 100%. Testing at 1 µg/mL in the assay listed under Rattus norvegicus [3] gave an inhibition of 42%. Moreover, the inhibition at 0.1 µg/mL in the assay filed under Rattus norvegicus [4] came out at 17%.
